Source: ChEMBL document CHEMBL3751829, “Synthesis and biological evaluation of 3-tetrazolo steroidal analogs: Novel class of 5α-reductase inhibitors” (Bioorg Med Chem, 2016)

What was measured:
Rattus norvegicus [1] = experiment: Increase in body weight gain in male wistar rat at 5ml/kg, po qd measured on 15th day after 24 hrs of last dose (Rvb=9.412+/-1.632g%); assay type: ADME, organism-based; conditions: in vivo
Rattus norvegicus [2] = experiment: Effect on organ weight in male wistar rat assessed as liver tissue weight per 100g at 5ml/kg, po qd measured on 15th day after 24 hrs of last dose (Rvb=2.994+/- 0.254 g/100g); assay type: ADME, organism-based; conditions: in vivo
Rattus norvegicus [3] = experiment: Effect on organ weight in male wistar rat assessed as ventral prostate tissue weight per 100g at 5ml/kg, po qd measured on 15th day after 24 hrs of last dose (Rvb=59.494+/- 4.733 mg/100g); assay type: functional, Prostate gland
Rattus norvegicus [4] = experiment: Effect on organ weight in male wistar rat assessed as dorsal prostate tissue weight per 100g at 5ml/kg, po qd measured on 15th day after 24 hrs of last dose (Rvb=50.325+/-7.519 mg/100g); assay type: functional, Prostate gland
Rattus norvegicus [5] = experiment: Effect on organ weight in male wistar rat assessed as seminal vesicles tissue weight per 100g at 5ml/kg, po qd measured on 15th day after 24 hrs of last dose (Rvb=175.439+/-12.833 mg/100g); assay type: ADME, organism-based; conditions: in vivo
Rattus norvegicus [6] = experiment: Effect on organ weight in male wistar rat assessed testis tissue weight per 100g at 5ml/kg, po qd measured on 15th day after 24 hrs of last dose (Rvb=1054.099+/- 55.648 mg/100g); assay type: ADME, organism-based; conditions: in vivo
Rattus norvegicus [7] = experiment: Effect on organ weight in male wistar rat assessed as adrenal tissue weight per 100g at 5ml/kg, po qd measured on 15th day after 24 hrs of last dose (Rvb=14.762 +/-0.600 mg/100g); assay type: ADME, organism-based; conditions: in vivo
Rattus norvegicus [8] = experiment: Effect on organ weight in male wistar rat assessed as vas deferens tissue weight per 100g at 5ml/kg, po qd measured on 15th day after 24 hrs of last dose (Rvb=67.613+/-3.248 mg/100g); assay type: functional
Rattus norvegicus [9] = experiment: Effect on organ weight in male wistar rat assessed as epididymis tissue weight per 100g at 5ml/kg, po qd measured on 15th day after 24 hrs of last dose (Rvb=187.356+/- 5.961 mg/100g); assay type: functional
[10] = target: T1, 3-oxo-5-alpha-steroid 4-dehydrogenase 2 (Homo sapiens, UniProt P31213); experiment: Inhibition of human 5alpha-2 reductase expressed in HEK293 cells assessed as suppression of conversion of [3]androstenedione incubated for 30 mins by radioactivity-based HPLC analysis; assay type: cell-based
T1 sequence (P31213 whole entry): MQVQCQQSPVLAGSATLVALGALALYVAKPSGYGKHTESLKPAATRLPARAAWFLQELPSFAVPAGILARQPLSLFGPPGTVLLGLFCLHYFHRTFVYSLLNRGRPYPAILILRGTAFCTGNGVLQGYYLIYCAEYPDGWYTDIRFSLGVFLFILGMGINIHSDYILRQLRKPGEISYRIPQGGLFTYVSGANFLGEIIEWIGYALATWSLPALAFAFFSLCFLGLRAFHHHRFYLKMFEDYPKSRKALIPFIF
Summary of the method: (§1)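 Stably transfected HEK293 lines expressing 5AR-1 (HEK-I) or 5AR-2 (HEK-II) were sonicated in saccharose/Tris/EDTA buffer. The suspension was incubated at 37 °C for 30 min with 500 nM androstenedione solution plus [3H]androstenedione and an NADP/glucose/G6PDH regenerating system. Test compounds were added in 2% DMSO. The reaction was stopped with ether; steroids were extracted and analysed by radio-HPLC.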

[11] = Cytotoxicity against human DU145 cells by rapid colorimetric assay; assay type: functional, cell-based, DU-145
Summary of the method: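 Antiproliferative test on DU-145 cells using the Mosmann method. Seven concentrations were tested in culture medium.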

Rattus norvegicus [12] = experiment: Decrease in ventral prostate organ weight in male wistar rat at 5ml/kg, po qd measured on 15th day after 24 hrs of last dose; assay type: functional, Prostate gland; parameters: scale not given: the % may be the effect or the level left
Rattus norvegicus [13] = experiment: Decrease in dorsal prostate organ weight in male wistar rat at 5ml/kg, po qd measured on 15th day after 24 hrs of last dose; assay type: functional, Prostate gland; parameters: scale not given: the % may be the effect or the level left
Rattus norvegicus [14] = experiment: Decrease in vas deferens organ weight in male wistar rat at 5ml/kg, po qd measured on 15th day after 24 hrs of last dose; assay type: functional; parameters: scale not given: the % may be the effect or the level left
Rattus norvegicus [15] = experiment: Decrease in epididymis organ weight in male wistar rat at 5ml/kg, po qd measured on 15th day after 24 hrs of last dose; assay type: functional; parameters: scale not given: the % may be the effect or the level left
[16] = target: T2, 3-oxo-5-alpha-steroid 4-dehydrogenase 1 (Homo sapiens) (UniProt P18405); experiment: Inhibition of human 5alpha-1 reductase expressed in HEK293 cells assessed as suppression of conversion of [3]androstenedione at 10 uM incubated for 30 mins by radioactivity-based HPLC analysis; assay type: cell-based; summary of the method: as §1
T2 sequence (whole entry): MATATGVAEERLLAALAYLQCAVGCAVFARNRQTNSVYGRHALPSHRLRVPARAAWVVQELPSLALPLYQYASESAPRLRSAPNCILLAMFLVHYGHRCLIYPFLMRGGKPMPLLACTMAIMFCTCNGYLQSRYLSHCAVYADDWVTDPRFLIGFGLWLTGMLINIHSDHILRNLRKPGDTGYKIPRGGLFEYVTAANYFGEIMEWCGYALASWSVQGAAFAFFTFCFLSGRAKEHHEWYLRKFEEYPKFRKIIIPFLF

[17] = target: T3, 3-oxo-5-alpha-steroid 4-dehydrogenase 2 (Homo sapiens) (UniProt P31213); experiment: Inhibition of human 5alpha-2 reductase expressed in HEK293 cells assessed as suppression of conversion of [3]androstenedione at 10 uM incubated for 30 mins by radioactivity-based HPLC analysis; assay type: cell-based; summary of the method: as §1
T3 sequence (whole entry): T1 sequence (P31213 whole entry)

[18] = target: T3, 3-oxo-5-alpha-steroid 4-dehydrogenase 2 (Homo sapiens); experiment: Inhibition of human 5alpha-2 reductase expressed in HEK293 cells assessed as suppression of conversion of [3]androstenedione at 2 uM incubated for 30 mins by radioactivity-based HPLC analysis; assay type: cell-based; summary of the method: as §1
Rattus norvegicus [19] = experiment: Toxicity in male wistar rat assessed induction of mortality at 5ml/kg, po qd measured on 15th day after 24 hrs of last dose; assay type: organism-based; conditions: in vivo
Summary of the method: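 Mature male Wistar rats, groups of 5, standard diet. Compounds suspended in 0.50% CMC sodium given orally at 5 ml/kg once daily for 14 days; controls received vehicle only. Animals weighed and killed under ether on day 15, 24 h after last dose.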

[20] = target: T2, 3-oxo-5-alpha-steroid 4-dehydrogenase 1 (Homo sapiens); experiment: Inhibition of human 5alpha-1 reductase expressed in HEK293 cells assessed as suppression of conversion of [3]androstenedione at 2 uM incubated for 30 mins by radioactivity-based HPLC analysis; assay type: cell-based
Summary of the method: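 Lysates of stably transfected HEK293 cells (80% confluent cells sonicated in 300 mM saccharose, 5 mM Tris–HCl, 0.1 mM EDTA). Master mix: Tris buffer, androstenedione (500 nM solution) plus tracer [3H]androstenedione, NADP/glucose/glucose-6-P-dehydrogenase regenerating system; compound added in 2% DMSO. Cell suspension mixed 1:1 with master mix, 37 °C for 30 min. Stopped with ether; steroids extracted, dried, taken up in methanol, radio-HPLC.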

[21] = Homo sapiens, DU-145, read-out: IC50

| SMILES | Activity (Rattus norvegicus [1]) | Activity (Rattus norvegicus [2]) | Activity (Rattus norvegicus [3]) | Activity (Rattus norvegicus [4]) | Activity (Rattus norvegicus [5]) | Activity (Rattus norvegicus [6]) | Activity (Rattus norvegicus [7]) | Activity (Rattus norvegicus [8]) | Activity (Rattus norvegicus [9]) | IC50 [10] | IC50 [11, 21] | Activity (Rattus norvegicus [12]) | Activity (Rattus norvegicus [13]) | Activity (Rattus norvegicus [14]) | Activity (Rattus norvegicus [15]) | inhibition [16] | inhibition [17] | inhibition [18] | Activity (Rattus norvegicus [19]) | IC50 ([11]; du-145) | other results |
| --- | --- | --- | --- | --- | --- | --- | --- | --- | --- | --- | --- | --- | --- | --- | --- | --- | --- | --- | --- | --- | --- |
| C[C@]12CC[C@H]3[C@@H](CCC4=CC(=O)CC[C@@]43C)[C@@H]1CC[C@@H]2O [TESTOSTERONE] | 3.767 g% | 3.292 g | 70.923 mg | 45.124 mg | 167.305 mg | 1108.457 mg | 13.969 mg | 55.097 mg | 171.193 mg |  |  |  |  |  |  |  |  |  |  |  |  |
| CC(C)(C)NC(=O)[C@H]1CC[C@H]2[C@@H]3CC[C@H]4NC(=O)C=C[C@]4(C)[C@H]3CC[C@]12C [FINASTERIDE] | 8.032 g% | 3.5097 g | 32.866 mg | 27.519 mg | 105.51 mg | 1058.022 mg | 16.575 mg | 57.843 mg | 160.371 mg | 40 nM | 548000 nM | 44.76% | 45.32% | 14.45% | 14.4% |  |  |  |  |  |  |
| CN1C(=O)CC[C@H]2[C@@H]3CC=C4C=C(c5nnn[nH]5)CC[C@]4(C)[C@H]3CC[C@@]21C | 15.456 g% | 3.328 g | 41.684 mg | 44.593 mg | 199.778 mg | 1233.129 mg | 16.362 mg | 59.796 mg | 170.447 mg | 274 nM | 389000 nM | 29.94% | 11.39% | 11.56% | 9.03% | 6.4% | 91.2% | 84.3% | Non-toxic |  |  |
| C[C@]12CCC(c3nnn[nH]3)=CC1=CC[C@@H]1[C@@H]2CC[C@]2(C)NC(=O)CC[C@@H]12 | 15.498 g% | 3.215 g | 44.744 mg | 31.548 mg | 183.148 mg | 1152.287 mg | 16.421 mg | 42.532 mg | 166.584 mg | 220 nM |  | 24.79% | 37.31% | 37.09% | 11.09% | 9.6% | 100% | 90.6% | Non-toxic | Not Active |  |
| C[C@]12CC[C@H]3[C@@H](CC=C4C=C(c5nnn[nH]5)CC[C@@H]43)[C@@H]1CCC2=O | 21.51 g% | 3.457 g | 56.124 mg | 46.695 mg | 188.757 mg | 1350.787 mg | 19.76 mg | 59.232 mg | 180.908 mg |  | 536000 nM | 5.66% | 7.21% | 12.4% | 3.44% | 79.7% | 79.7% | 60.6% | Non-toxic |  | inhibition [20]: 36.2% |
| C[C@]12CCC(c3nnn[nH]3)=CC1=CC[C@@H]1[C@@H]2CC[C@@]2(C)[C@H]1CCC(=O)N2Cc1ccccc1 |  |  |  |  |  |  |  |  |  |  |  |  |  |  |  |  |  |  |  | ND(Unstable) |  |
| C[C@]12C=CC(=O)N[C@@H]1CC[C@@H]1[C@@H]2CC[C@]2(C)[C@@H](C(=O)Nc3cc(C(F)(F)F)ccc3C(F)(F)F)CC[C@@H]12 [DUTASTERIDE] | 11.914 g% | 3.209 g | 35.858 mg | 29.211 mg | 118.275 mg | 1067.385 mg | 14.208 mg | 52.802 mg | 155.415 mg |  |  |  |  |  |  |  |  |  |  |  |  |
| C=CCN1C(=O)CC[C@H]2[C@@H]3CC=C4C=C(c5nnn[nH]5)CC[C@]4(C)[C@H]3CC[C@@]21C | 19.229 g% | 3.548 g | 39.499 mg | 41.802 mg | 141.816 mg | 1318.403 mg | 24.261 mg | 42.548 mg | 169.924 mg | 157 nM | 496000 nM | 33.61% | 16.94% | 37.07% | 9.3% | 31.7% | 100% | 94.7% | Non-toxic |  |  |
| C[C@]12CCC(c3nnn[nH]3)=CC1=CC[C@@H]1[C@@H]2CC[C@]2(C)C(=O)CC[C@@H]12 | 18.382 g% | 3.257 g | 38.551 mg | 42.651 mg | 95.251 mg | 1090.046 mg | 17.986 mg | 27.646 mg | 119.445 mg | 83.8 nM |  | 35.2% | 15.25% | 59.11% | 36.25% | 81.1% | 100% | 100% | Non-toxic | Not Active | inhibition [20]: 38.7% |
| CC(=O)n1nnnc1C1=CC2=CC[C@@H]3[C@H](CC[C@]4(C)NC(=O)CC[C@@H]34)[C@@]2(C)CC1 |  |  |  |  |  |  |  |  |  |  |  |  |  |  |  |  |  |  |  | ND(Unstable) |  |
| C[C@]12CCC(c3nnn[nH]3)=CC1=CC[C@@H]1[C@@H]2CC[C@@]2(C)[C@H]1CCC(=O)N2CCc1nnn[nH]1 |  |  |  |  |  |  |  |  |  |  |  |  |  |  |  |  |  |  |  | ND(Unstable) |  |
| CCN1C(=O)CC[C@H]2[C@@H]3CC=C4C=C(c5nnn[nH]5)CC[C@]4(C)[C@H]3CC[C@@]21C |  |  |  |  |  |  |  |  |  |  |  |  |  |  |  |  |  |  |  | ND(Unstable) |  |
